Assay results published in ChEMBL document CHEMBL1138283, “5'-O-[(N-acyl)sulfamoyl]adenosines as antitubercular agents that inhibit MbtA: an adenylation enzyme required for siderophore biosynthesis of the mycobactins” (J Med Chem, 2007).
pKi: −log10 of the molar value. ≈ marks a conversion by molar mass, not a printed value.

Columns and labels:
[1] = tested on: Mycobacterium tuberculosis; test: Antimycobacterial activity against Mycobacterium tuberculosis H37Rv in iron deficient GAST medium; format: functional
Outline: (§1)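 Broth microdilution MIC against M. tuberculosis H37Rv in iron-deficient GAST, or GAST supplemented with 200 μM FeCl3 (iron-rich). Compounds added from DMSO stocks; DMSO-only wells as negative control, isoniazid as positive control. Initial density 10^4–10^5 cells/assay, 37 °C, growth read as OD620 at 10–14 days. Run in quadruplicate; reported as MIC99.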

[2] = tested on: Mycobacterium tuberculosis; test: Antimycobacterial activity against Mycobacterium tuberculosis H37Rv in iron rich GAST medium; format: functional; outline: as §1
[3] = molecular target: T1, Salicyl-AMP ligase / salicyl-S-ArCP synthetase (Mycobacterium tuberculosis, UniProt P71716); test: Inhibition of Mycobacterium tuberculosis recombinant MbtA expressed in Escherichia coli by ATP/PPi exchange assay; conditions: read-out: Ki app
T1 sequence (P71716 whole entry): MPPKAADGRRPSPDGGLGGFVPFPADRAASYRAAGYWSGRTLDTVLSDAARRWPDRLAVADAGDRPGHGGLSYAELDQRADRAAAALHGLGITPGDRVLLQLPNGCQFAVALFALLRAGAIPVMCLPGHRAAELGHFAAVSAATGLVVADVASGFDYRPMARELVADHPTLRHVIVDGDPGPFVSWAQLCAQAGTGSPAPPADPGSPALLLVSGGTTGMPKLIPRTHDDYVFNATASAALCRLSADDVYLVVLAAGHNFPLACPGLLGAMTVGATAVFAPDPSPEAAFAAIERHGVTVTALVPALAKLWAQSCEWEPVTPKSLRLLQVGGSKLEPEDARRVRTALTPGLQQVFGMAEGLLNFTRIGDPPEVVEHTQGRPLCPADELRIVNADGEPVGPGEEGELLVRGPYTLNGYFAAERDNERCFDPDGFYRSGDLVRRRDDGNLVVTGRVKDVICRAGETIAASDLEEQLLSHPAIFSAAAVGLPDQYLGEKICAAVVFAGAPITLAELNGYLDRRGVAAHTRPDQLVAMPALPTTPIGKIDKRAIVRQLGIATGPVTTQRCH
Outline: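 Recombinant MbtA expressed in E. coli, 7 nM, at 37 °C in 75 mM Tris-HCl pH 7.5, 10 mM MgCl2, 2 mM DTT, 250 μM salicylic acid, 10 mM ATP, 1 mM PPi. Reaction started with [32P]PPi, five inhibitor concentrations, in duplicate. Initial rates (≤10% reaction) measured. Quenched with HClO4/PPi/charcoal; charcoal-bound [32P]ATP counted by scintillation. Apparent Ki from Hill or Morrison (tight-binding) fits.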

| Structure (SMILES) | MIC99 [1] [µM] | MIC99 [2] [µM] | pKi [3] |
| --- | --- | --- | --- |
| Nc1ncnc2c1ncn2[C@@H]1O[C@H](COS(=O)(=O)NC(=O)c2ccccc2F)[C@@H](O)[C@H]1O | 12.5 (≈ 5.86 µg/mL) | 50 (≈ 23.4 µg/mL) | 7.42 |
| Nc1ncnc2c1ncn2[C@@H]1O[C@H](COS(=O)(=O)NC(=O)c2ccccc2Cl)[C@@H](O)[C@H]1O | > 200 | > 200 | 4.74 |
| Nc1ncnc2c1ncn2[C@@H]1O[C@H](COS(=O)(=O)NC(=O)c2cccc(Cl)c2O)[C@@H](O)[C@H]1O | 50 (≈ 25 µg/mL) | > 200 | 7.21 |
| Nc1ncnc2c1ncn2[C@@H]1O[C@H](COS(=O)(=O)NC(=O)c2ccc(Cl)cc2O)[C@@H](O)[C@H]1O | 12.5 (≈ 6.26 µg/mL) | 50 (≈ 25 µg/mL) | 7.92 |
| Nc1ncnc2c1ncn2[C@@H]1O[C@H](COS(=O)(=O)NC(=O)c2cc(Cl)ccc2O)[C@@H](O)[C@H]1O | 12.5 (≈ 6.26 µg/mL) | 50 (≈ 25 µg/mL) | 7.70 |
| Nc1ncnc2c1ncn2[C@@H]1O[C@H](COS(=O)(=O)NC(=O)c2ccc(F)cc2O)[C@@H](O)[C@H]1O | 0.098 (≈ 0.0475 µg/mL) | 0.39 (≈ 0.189 µg/mL) | 7.92 |
| Nc1ncnc2c1ncn2[C@@H]1O[C@H](COS(=O)(=O)NC(=O)c2ccc(Br)cc2O)[C@@H](O)[C@H]1O | 6.25 (≈ 3.41 µg/mL) | 50 (≈ 27.3 µg/mL) | 7.68 |
| Cc1ccc(C(=O)NS(=O)(=O)OC[C@H]2O[C@@H](n3cnc4c(N)ncnc43)[C@H](O)[C@@H]2O)c(O)c1 | 1.56 (≈ 0.75 µg/mL) | 25 (≈ 12 µg/mL) | 7.85 |
| Nc1ncnc2c1ncn2[C@@H]1O[C@H](COS(=O)(=O)NC(=O)c2ccc(C(F)(F)F)cc2O)[C@@H](O)[C@H]1O | > 200 | > 200 | 5.36 |
| Nc1ccc(C(=O)NS(=O)(=O)OC[C@H]2O[C@@H](n3cnc4c(N)ncnc43)[C@H](O)[C@@H]2O)c(O)c1 | 1.56 (≈ 0.751 µg/mL) | 25 (≈ 12 µg/mL) | 7.40 |
| Nc1ncnc2c1ncn2[C@@H]1O[C@H](COS(=O)(=O)NC(=O)c2c(O)cccc2F)[C@@H](O)[C@H]1O | 0.78 (≈ 0.378 µg/mL) | 3.13 (≈ 1.52 µg/mL) | 8.14 |
| Nc1ncnc2c1ncn2[C@@H]1O[C@H](COS(=O)(=O)NC(=O)c2cccc(O)c2O)[C@@H](O)[C@H]1O | > 200 | > 200 | 6.86 |
| Nc1ncnc2c1ncn2[C@@H]1O[C@H](COS(=O)(=O)NC(=O)c2ccc(O)c(O)c2)[C@@H](O)[C@H]1O | > 200 | > 200 | < 4.00 |
| Nc1ncnc2c1ncn2[C@@H]1O[C@H](COS(=O)(=O)NC(=O)c2ccc[nH]c2=O)[C@@H](O)[C@H]1O | > 200 | > 200 | 5.43 |
| Nc1ncnc2c1ncn2[C@@H]1O[C@H](COS(=O)(=O)NC(=O)c2cccnc2F)[C@@H](O)[C@H]1O | > 200 | > 200 | 5.54 |
| Nc1ncnc2c1ncn2[C@@H]1O[C@H](COS(=O)(=O)NC(=O)c2cccnc2Cl)[C@@H](O)[C@H]1O | 12.5 (≈ 6.07 µg/mL) | 50 (≈ 24.3 µg/mL) | 6.76 |
| Nc1ncnc2c1ncn2[C@@H]1O[C@H](COS(=O)(=O)NC(=O)N2CCOCC2)[C@@H](O)[C@H]1O | > 200 | > 200 | < 4.00 |
| Nc1ncnc2c1ncn2[C@@H]1O[C@H](COS(=O)(=O)NC(=O)C2CCCC2)[C@@H](O)[C@H]1O | > 200 | > 200 | 4.30 |
| Nc1ncnc2c1ncn2[C@@H]1O[C@H](COS(=O)(=O)NC(=O)C2CCCCC2)[C@@H](O)[C@H]1O | > 200 | > 200 | 4.76 |
| CC(=O)NS(=O)(=O)OC[C@H]1O[C@@H](n2cnc3c(N)ncnc32)[C@H](O)[C@@H]1O | > 200 | > 200 | < 4.00 |
| COC(=O)NS(=O)(=O)OC[C@H]1O[C@@H](n2cnc3c(N)ncnc32)[C@H](O)[C@@H]1O | > 200 | > 200 | 5.60 |
| Nc1ncnc2c1ncn2[C@@H]1O[C@H](COS(=O)(=O)NC(=O)Cc2ccccc2)[C@@H](O)[C@H]1O | > 200 | > 200 | < 4.00 |
| [N-]=[N+]=Nc1c(F)c(F)c(C(=O)NS(=O)(=O)OC[C@H]2O[C@@H](n3cnc4c(N)ncnc43)[C@H](O)[C@@H]2O)c(F)c1F | > 200 | > 200 | < 4.00 |
| Nc1ncnc2c1ncn2[C@@H]1O[C@H](CNC(=O)c2coc3ccccc3c2=O)[C@@H](O)[C@H]1O | 12.5 (≈ 5.48 µg/mL) | 50 (≈ 21.9 µg/mL) | < 4.00 |
| Nc1ncnc2c1ncn2[C@@H]1O[C@H](CNS(=O)(=O)NC(=O)c2ccccc2O)[C@@H](O)[C@H]1O |  | 0.39 (≈ 0.182 µg/mL) |  |
| Nc1ncnc2c1ncn2[C@@H]1O[C@H](CNC(=O)NC(=O)c2ccccc2O)[C@@H](O)[C@H]1O | 200 (≈ 85.9 µg/mL) | > 200 | 5.90 |
| Nc1ccccc1C(=O)NS(=O)(=O)OC[C@H]1O[C@@H](n2cnc3c(N)ncnc32)[C@H](O)[C@@H]1O | > 200 | > 200 | 6.11 |
| Nc1ncnc2c1ncn2[C@@H]1O[C@H](COS(=O)(=O)NC(=O)c2ccccc2)[C@@H](O)[C@H]1O | 12.5 (≈ 5.63 µg/mL) | 50 (≈ 22.5 µg/mL) | 7.04 |
| Nc1ncnc2c1ncn2[C@@H]1O[C@H](COS(=O)(=O)NC(=O)c2ccccc2[N+](=O)[O-])[C@@H](O)[C@H]1O | > 200 | > 200 | 5.14 |
| Nc1ncnc2c1ncn2[C@@H]1O[C@H](COS(=O)(=O)NC(=O)[C@@H](N)Cc2ccccc2)[C@@H](O)[C@H]1O [PHESA] | > 200 | > 200 | 4.44 |
